From article PMC2885802 (Current radiopharmaceuticals, 2010)

What was measured:
[1] = guanidino group of IAC; ref not given; cited from earlier work
[2] = test system: αvβ3; details: αvβ3 antagonist; not measured here, no ref given; cited from earlier work
[3] = Stability study in mouse serum; type: in vitro ADME; details: 37 °C; for % of 99mTc radioactivity associated with 99mTcO4−1: mouse serum, 18 h; for % intact when incubated in serum: 18 hrs
In short: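 Purified 99mTc-labeled test compound (116 μCi, 4.29 MBq) was added to mouse serum containing 0.04% sodium azide, buffered with sodium phosphate pH 7.2, and held at 37 °C. Timed aliquots went to size-exclusion HPLC (TSK G3000SWXL; 0.067 M sodium phosphate/0.10 M KCl, pH 6.8; 1.0 ml/min) with UV and online radioactivity detection. Intact, protein-bound and 99mTcO4− fractions were measured; N ≥ 3.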

[4] = biological target: human integrin αvβ3 (Homo sapiens, UniProt P05106+P06756); assay: Receptor-binding assay; details: 0.8 μM αvβ3, 37 °C, 3 hrs, n = 4
In short: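 Purified 99mTc-labeled test compound (1.1×10^6 cpm, <2.5 pmol) was incubated with 2.6 to 51.2 pmol human integrin αvβ3 in PBS pH 7.2 at 37 °C for 3 hrs. Non-specific binding was taken with a 250-fold molar excess of unlabeled antagonist. Bound (7 min) and free (15 min) label were separated by size-exclusion HPLC (TSK G3000SWXL).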

[5] = Stability in PBS; type: physicochemical; details: 18-h period of incubation
[6] = test system: receptor-positive M21 human melanoma xenografts; assay: Biodistribution study in nude mice bearing M21 xenografts; type: in vivo; details: for tumor uptake with co-injection of antagonist: co-injection of 200 μg unlabeled IA; for tumor uptake: 1 h after i.v. injection; for excretion route: inferred from whole-body retention
In short: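 Athymic nude mice carried s.c. right-flank xenografts from 3 × 10^6 M21 cells (grown in RPMI 1640, 10% FBS, 1% penicillin-streptomycin, 5% CO2). At about 200 mm3 tumor size, mice received i.v. 99mTc-labeled test compound (6.25 μCi, 0.231 MBq/6 pmol in PBS with 1% BSA). They were euthanized at set times for tissue %ID/g and tumor-to-organ ratios; n=4~15 per time point.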

human integrin αvβ3, sequence (P06756 31-889 limits assumed): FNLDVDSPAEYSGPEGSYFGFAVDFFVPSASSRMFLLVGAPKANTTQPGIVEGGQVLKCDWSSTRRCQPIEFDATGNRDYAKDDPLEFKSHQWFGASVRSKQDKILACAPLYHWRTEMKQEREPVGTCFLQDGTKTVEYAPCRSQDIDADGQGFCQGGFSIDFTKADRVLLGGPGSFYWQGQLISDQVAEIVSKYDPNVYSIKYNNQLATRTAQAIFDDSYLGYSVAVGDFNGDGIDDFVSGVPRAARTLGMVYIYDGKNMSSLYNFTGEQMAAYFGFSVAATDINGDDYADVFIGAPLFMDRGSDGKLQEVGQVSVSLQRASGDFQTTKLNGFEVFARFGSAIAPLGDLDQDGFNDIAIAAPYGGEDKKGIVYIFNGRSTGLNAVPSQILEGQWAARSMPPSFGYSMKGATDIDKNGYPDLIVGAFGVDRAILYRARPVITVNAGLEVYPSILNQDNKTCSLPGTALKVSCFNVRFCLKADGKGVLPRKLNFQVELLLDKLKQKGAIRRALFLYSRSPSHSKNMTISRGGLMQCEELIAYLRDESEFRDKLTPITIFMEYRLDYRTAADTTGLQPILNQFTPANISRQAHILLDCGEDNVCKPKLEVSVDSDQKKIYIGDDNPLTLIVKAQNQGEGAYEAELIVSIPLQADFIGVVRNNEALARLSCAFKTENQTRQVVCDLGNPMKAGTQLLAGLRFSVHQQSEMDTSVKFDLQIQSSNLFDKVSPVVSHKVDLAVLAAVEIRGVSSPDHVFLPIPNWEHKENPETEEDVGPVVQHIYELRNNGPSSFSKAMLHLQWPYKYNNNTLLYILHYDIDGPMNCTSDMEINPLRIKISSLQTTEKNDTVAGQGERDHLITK
human integrin αvβ3, sequence (P06756 891-1048 partner limits assumed): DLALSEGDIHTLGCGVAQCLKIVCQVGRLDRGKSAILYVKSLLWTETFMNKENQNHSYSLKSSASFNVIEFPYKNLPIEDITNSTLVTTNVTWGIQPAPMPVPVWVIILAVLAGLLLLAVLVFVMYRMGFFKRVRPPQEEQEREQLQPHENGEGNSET
human integrin αvβ3, sequence (P05106 27-788): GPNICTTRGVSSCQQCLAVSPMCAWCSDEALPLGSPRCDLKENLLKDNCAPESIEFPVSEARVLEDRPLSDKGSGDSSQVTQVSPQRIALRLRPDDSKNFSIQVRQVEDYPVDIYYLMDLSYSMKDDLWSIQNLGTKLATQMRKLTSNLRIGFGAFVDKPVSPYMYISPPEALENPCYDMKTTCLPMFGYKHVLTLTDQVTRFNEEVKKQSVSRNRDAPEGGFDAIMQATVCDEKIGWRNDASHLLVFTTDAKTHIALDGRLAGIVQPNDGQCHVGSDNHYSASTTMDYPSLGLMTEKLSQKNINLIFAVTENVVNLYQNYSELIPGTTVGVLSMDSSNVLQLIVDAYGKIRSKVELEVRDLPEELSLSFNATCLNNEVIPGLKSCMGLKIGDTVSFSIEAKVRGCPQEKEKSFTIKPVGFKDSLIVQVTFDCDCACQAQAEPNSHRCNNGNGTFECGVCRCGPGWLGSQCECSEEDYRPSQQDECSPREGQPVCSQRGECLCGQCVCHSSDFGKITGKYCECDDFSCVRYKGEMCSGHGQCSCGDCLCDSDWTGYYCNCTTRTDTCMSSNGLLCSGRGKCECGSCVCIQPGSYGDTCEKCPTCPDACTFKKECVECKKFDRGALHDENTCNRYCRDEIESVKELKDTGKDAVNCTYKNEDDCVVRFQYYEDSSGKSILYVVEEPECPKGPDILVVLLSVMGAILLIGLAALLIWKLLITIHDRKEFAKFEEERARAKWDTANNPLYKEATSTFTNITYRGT

Compound: CC(C)(CN)CNC(=O)NCCS(=O)(=O)N[C@@H](CNC(=O)c1ccc(OCCNC2=NCCCN2)cc1)C(=O)O.Cl [IAC, 4-[2-(3,4,5,6-tetrahydropyrimidin-2-ylamino)-ethyloxy]benzoyl-2-(S)-[N-(3-aminoneopenta-1-carbamyl)]-aminoethylsulfonylamino-β-alanine hydrochloride]
- pKa [1]: ~ 12
- IC50 [2]: 2.94 nM

Compound: ^99mTc EDDA2/HYNIC-IAC [P1]
- % of 99mTc radioactivity associated with 99mTcO4−1 [3]: 3%
- % intact when incubated in serum [3]: 84%
- receptor-bindability (% bound to αvβ3) [4]: 78.02 ± 13.48%
- stability in PBS [5]: stable
- tumor uptake value over time ([6]; 4-h period): remained relatively unchanged
- Tumor-to-organ ratio, Blood ([6]; 0.3 h): 0.90±0.20
- Tumor-to-organ ratio, Bone ([6]; 0.3 h): 1.29±0.23
- Tumor-to-organ ratio, Heart ([6]; 0.3 h): 1.91±0.43
- Tumor-to-organ ratio, Intestine ([6]; 0.3 h): 0.66±0.07
- Tumor-to-organ ratio, Kidney ([6]; 0.3 h): 0.51±0.12
- Tumor-to-organ ratio, Liver ([6]; 0.3 h): 0.72±0.12
- Tumor-to-organ ratio, Lung ([6]; 0.3 h): 0.72±0.10
- Tumor-to-organ ratio, Muscle ([6]; 0.3 h): 3.04±0.68
- Tumor-to-organ ratio, Spleen ([6]; 0.3 h): 0.71±0.07
- Tumor-to-organ ratio, Stomach ([6]; 0.3 h): 0.54±0.13
- Tumor-to-organ ratio, Blood ([6]; 1 h): 1.38±0.48
- Tumor-to-organ ratio, Bone ([6]; 1 h): 2.12±1.17
- Tumor-to-organ ratio, Heart ([6]; 1 h): 2.48±0.75
- Tumor-to-organ ratio, Intestine ([6]; 1 h): 0.60±0.19
- Tumor-to-organ ratio, Kidney ([6]; 1 h): 0.75±0.28
- Tumor-to-organ ratio, Liver ([6]; 1 h): 0.89±0.27
- Tumor-to-organ ratio, Lung ([6]; 1 h): 1.19±0.43
- Tumor-to-organ ratio, Muscle ([6]; 1 h): 6.11±1.80
- Tumor-to-organ ratio, Spleen ([6]; 1 h): 1.36±0.38
- Tumor-to-organ ratio, Stomach ([6]; 1 h): 0.40±0.20
- whole-body retention ([6]; 1 h): 39.58 ± 2.91 % ID
- effect of unlabeled IA co-injection on tumor uptake ([6]; 1 h, 0, 10 and 200 μg unlabeled IA): blocked by unlabeled IA in a concentration dependent manner
- tumor uptake with co-injection of antagonist ([6]; 1 h): 0.68 ± 0.06 % ID/g
- tumor uptake [6]: 3.17±0.52 % ID/g
- Tumor-to-organ ratio, Blood ([6]; 2 h): 2.19±0.18
- Tumor-to-organ ratio, Bone ([6]; 2 h): 2.46±0.19
- Tumor-to-organ ratio, Heart ([6]; 2 h): 3.23±0.48
- Tumor-to-organ ratio, Intestine ([6]; 2 h): 0.57±0.07
- Tumor-to-organ ratio, Kidney ([6]; 2 h): 0.85±0.08
- Tumor-to-organ ratio, Liver ([6]; 2 h): 1.02±0.12
- Tumor-to-organ ratio, Lung ([6]; 2 h): 1.50±0.09
- Tumor-to-organ ratio, Muscle ([6]; 2 h): 4.68±0.31
- Tumor-to-organ ratio, Spleen ([6]; 2 h): 1.30±0.12
- Tumor-to-organ ratio, Stomach ([6]; 2 h): 0.43±0.11
- Tumor-to-organ ratio, Blood ([6]; 4 h): 17.11±5.18
- Tumor-to-organ ratio, Bone ([6]; 4 h): 4.78±1.07
- Tumor-to-organ ratio, Heart ([6]; 4 h): 7.62±1.99
- Tumor-to-organ ratio, Intestine ([6]; 4 h): 0.46±0.15
- Tumor-to-organ ratio, Kidney ([6]; 4 h): 1.22±0.32
- Tumor-to-organ ratio, Liver ([6]; 4 h): 1.59±0.72
- Tumor-to-organ ratio, Lung ([6]; 4 h): 2.47±0.49
- Tumor-to-organ ratio, Muscle ([6]; 4 h): 7.84±1.78
- Tumor-to-organ ratio, Spleen ([6]; 4 h): 2.83±0.81
- Tumor-to-organ ratio, Stomach ([6]; 4 h): 1.53±0.80
- whole-body retention ([6]; 4 h): 27.25 ± 3.67 % ID
- excretion route [6]: excreted primarily via the renal system

Compound: ^99mTc PDA (tricin)/HYNIC-IAC [P2]
- % of 99mTc radioactivity associated with 99mTcO4−1 [3]: 9%
- % intact when incubated in serum [3]: 77%
- receptor-bindability (% bound to αvβ3) [4]: 51.05 ± 14.05%
- stability in PBS [5]: stable
- accumulation in liver and intestine compared with P1 ([6]; 4-h period): significantly higher accumulation
- Tumor-to-organ ratio, Blood ([6]; 1 h): 1.83±0.16
- Tumor-to-organ ratio, Bone ([6]; 1 h): 1.48±0.37
- Tumor-to-organ ratio, Heart ([6]; 1 h): 2.64±0.36
- Tumor-to-organ ratio, Intestine ([6]; 1 h): 0.15±0.01
- Tumor-to-organ ratio, Kidney ([6]; 1 h): 0.62±0.05
- Tumor-to-organ ratio, Liver ([6]; 1 h): 0.46±0.27
- Tumor-to-organ ratio, Lung ([6]; 1 h): 0.83±0.22
- Tumor-to-organ ratio, Muscle ([6]; 1 h): 3.85±1.64
- Tumor-to-organ ratio, Spleen ([6]; 1 h): 1.09±0.15
- Tumor-to-organ ratio, Stomach ([6]; 1 h): 0.40±0.12
- whole-body retention ([6]; 1 h): 57.84 ± 5.15 % ID
- tumor uptake with co-injection of antagonist ([6]; 1 h): 0.96 ± 0.30 % ID/g
- tumor uptake [6]: 2.13±0.17 % ID/g
- Tumor-to-organ ratio, Blood ([6]; 2 h): 2.58±0.25
- Tumor-to-organ ratio, Bone ([6]; 2 h): 2.73±0.54
- Tumor-to-organ ratio, Heart ([6]; 2 h): 3.85±0.57
- Tumor-to-organ ratio, Intestine ([6]; 2 h): 0.11±0.02
- Tumor-to-organ ratio, Kidney ([6]; 2 h): 0.81±0.07
- Tumor-to-organ ratio, Liver ([6]; 2 h): 0.45±0.30
- Tumor-to-organ ratio, Lung ([6]; 2 h): 1.34±0.51
- Tumor-to-organ ratio, Muscle ([6]; 2 h): 5.75±1.56
- Tumor-to-organ ratio, Spleen ([6]; 2 h): 1.95±0.27
- Tumor-to-organ ratio, Stomach ([6]; 2 h): 0.29±0.09
- Tumor-to-organ ratio, Blood ([6]; 4 h): 3.15±0.25
- Tumor-to-organ ratio, Bone ([6]; 4 h): 3.76±1.36
- Tumor-to-organ ratio, Heart ([6]; 4 h): 3.88±0.90
- Tumor-to-organ ratio, Intestine ([6]; 4 h): 0.07±0.00
- Tumor-to-organ ratio, Kidney ([6]; 4 h): 0.78±0.04
- Tumor-to-organ ratio, Liver ([6]; 4 h): 0.40±0.17
- Tumor-to-organ ratio, Lung ([6]; 4 h): 2.71±0.95
- Tumor-to-organ ratio, Muscle ([6]; 4 h): 6.33±1.57
- Tumor-to-organ ratio, Spleen ([6]; 4 h): 1.54±0.40
- Tumor-to-organ ratio, Stomach ([6]; 4 h): 0.27±0.05
- whole-body retention ([6]; 4 h): 54.04 ± 3.57 % ID
- radioactivity at 1 h remained in the tumor at 4 h ([6]; 4 h relative to 1 h): 62%
- excretion route [6]: excreted to a larger extent via the hepatobiliary system
